ChEMBL document CHEMBL5543163, “Druglike, 18F-labeled PET Tracers Targeting Fibroblast Activation Protein” (J Med Chem, 2024)
Values belong to the compound of their own block, whether it stands above or below them.

Key:
[1] = target: T1, Prolyl endopeptidase FAP (Homo sapiens, UniProt Q12884); assay: Inhibition of FAP (unknown origin)
T1 sequence (Q12884 whole entry): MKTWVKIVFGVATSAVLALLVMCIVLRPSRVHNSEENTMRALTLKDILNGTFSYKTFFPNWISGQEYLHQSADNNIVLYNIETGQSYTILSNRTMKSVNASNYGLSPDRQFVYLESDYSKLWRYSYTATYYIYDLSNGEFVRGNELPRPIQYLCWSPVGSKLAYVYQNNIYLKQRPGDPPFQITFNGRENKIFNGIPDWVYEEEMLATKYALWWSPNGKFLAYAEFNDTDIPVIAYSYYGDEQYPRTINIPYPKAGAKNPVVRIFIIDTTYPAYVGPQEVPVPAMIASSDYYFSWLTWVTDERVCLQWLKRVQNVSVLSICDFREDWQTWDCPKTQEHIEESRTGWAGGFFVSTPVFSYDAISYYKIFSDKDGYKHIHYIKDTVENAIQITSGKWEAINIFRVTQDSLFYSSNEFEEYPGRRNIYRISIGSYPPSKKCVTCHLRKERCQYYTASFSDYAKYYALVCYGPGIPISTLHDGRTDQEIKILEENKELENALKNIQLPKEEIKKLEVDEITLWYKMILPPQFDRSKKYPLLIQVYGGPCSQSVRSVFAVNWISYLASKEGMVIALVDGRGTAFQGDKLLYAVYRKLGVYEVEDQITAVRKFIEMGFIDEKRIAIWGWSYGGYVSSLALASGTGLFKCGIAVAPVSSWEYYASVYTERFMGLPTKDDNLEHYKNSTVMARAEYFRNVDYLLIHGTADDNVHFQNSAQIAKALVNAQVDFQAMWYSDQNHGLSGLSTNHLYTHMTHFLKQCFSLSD

[2] = target: T2, Prolyl endopeptidase (Homo sapiens, UniProt P48147); assay: Inhibition of PREP (unknown origin)
T2 sequence (P48147 whole entry): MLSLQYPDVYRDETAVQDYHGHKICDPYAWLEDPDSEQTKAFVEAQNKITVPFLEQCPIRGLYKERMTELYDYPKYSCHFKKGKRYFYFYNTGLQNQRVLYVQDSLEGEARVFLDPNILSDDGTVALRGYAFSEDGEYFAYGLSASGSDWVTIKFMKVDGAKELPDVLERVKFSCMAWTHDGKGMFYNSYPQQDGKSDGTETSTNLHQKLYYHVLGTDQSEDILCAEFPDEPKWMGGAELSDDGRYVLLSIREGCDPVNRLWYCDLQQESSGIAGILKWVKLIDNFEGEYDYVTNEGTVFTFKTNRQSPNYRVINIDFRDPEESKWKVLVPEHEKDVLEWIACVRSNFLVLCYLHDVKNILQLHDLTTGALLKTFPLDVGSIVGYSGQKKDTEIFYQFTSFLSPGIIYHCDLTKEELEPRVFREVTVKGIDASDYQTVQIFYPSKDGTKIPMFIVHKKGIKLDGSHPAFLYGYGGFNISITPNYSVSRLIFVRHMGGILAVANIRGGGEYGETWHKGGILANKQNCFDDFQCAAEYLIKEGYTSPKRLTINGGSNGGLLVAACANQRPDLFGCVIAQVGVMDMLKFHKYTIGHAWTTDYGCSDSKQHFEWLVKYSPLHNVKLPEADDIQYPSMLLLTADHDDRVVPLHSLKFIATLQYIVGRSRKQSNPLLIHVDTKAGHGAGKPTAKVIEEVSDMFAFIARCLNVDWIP

[3] = Octanol/water partition coefficient, logD of compound at 74 kBq incubated for 2 mins by gamma counter method; type: physicochemical
Outline: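 Octanol and PBS phases were mixed and vortexed for 2 min, then centrifuged at 3,000 rpm for 10 min. Aliquots of 0.5 mL from each phase were γ-counted and corrected for mass and density. LogD was taken as log10 of the octanol/PBS radioactivity ratio.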

[4] = Stability in PBS assessed as compound remaining at 185 kBq measured upto 60 mins by radio-HPLC analysis; type: physicochemical; settings: read-out: Stability
Outline: (§1)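 Radiotracer was incubated at 37 °C for up to 60 min in PBS (0.01 M, pH 7.4) or in mouse plasma. Samples were deproteinized with an equal volume of cold ACN and centrifuged. The supernatant was analyzed by radio-HPLC with 30 s fractions γ-counted to give the intact fraction. Triplicates.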

[5] = Stability in CD1 mouse plasma assessed as compound remaining at 185 kBq measured upto 60 mins by radio-HPLC analysis; type: ADME, cell-free; settings: read-out: Stability; outline: as §1
[6] = Stability in PBS assessed as drug degradation at 185 kBq measured upto 60 mins by radio-HPLC analysis; type: physicochemical; settings: buffer, 1 h; outline: as §1
[7] = Stability in CD1 mouse plasma assessed as drug degradation at 185 kBq measured upto 60 mins by radio-HPLC analysis; type: ADME, cell-free; settings: 1 h; outline: as §1
[8] = Stability in female nude mouse harboring null mutation of CD1 antigen complex assessed as compound remaining at 5.1 to 7.4 MBq, iv measured at 60 mins by radio-HPLC analysis; type: ADME, organism-based; settings: in vivo, dose 5.1-7.4 MBq, read-out: Stability
Outline: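 Female CD1 nude mice received 5.1–7.4 MBq i.v. EDTA blood collected at 15, 30 and 60 min p.i. (n=3 per time point) was centrifuged to plasma, deproteinized with cold ACN and centrifuged. The supernatant was analyzed by radio-HPLC with 30 s fractions γ-counted to give the percent intact tracer.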

[9] = Drug uptake in blood of female nude mouse harboring null mutation of CD1 antigen complex at 5.1 to 7.4 MBq, iv measured after 15 to 60 mins by gamma counter analysis; type: ADME, organism-based; settings: in vivo, dose lower 5.1 MBq, time lower 15 min, dose upper 7.4 MBq, time upper 60 min
Outline: (§2)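 Female CD1 nude mice, 6–8 weeks old (20–25 g), received the radiotracer through the lateral tail vein. At 15, 30 and 60 min p.i. (n = 3 per time point) blood was drawn by cardiac puncture and the animals were euthanized. Organs were excised, weighed and γ-counted. Uptake is expressed as %ID/g.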

[10] = Drug uptake in liver of female nude mouse harboring null mutation of CD1 antigen complex at 5.1 to 7.4 MBq, iv measured after 15 to 60 mins by gamma counter analysis; type: ADME, organism-based; settings: in vivo, dose lower 5.1 MBq, time lower 15 min, dose upper 7.4 MBq, time upper 60 min; outline: as §2
[11] = Drug uptake in intestine of female nude mouse harboring null mutation of CD1 antigen complex at 5.1 to 7.4 MBq, iv measured after 15 to 60 mins by gamma counter analysis; type: ADME, organism-based; settings: in vivo, dose lower 5.1 MBq, time lower 15 min, dose upper 7.4 MBq, time upper 60 min; outline: as §2
[12] = Drug uptake in kidney of female nude mouse harboring null mutation of CD1 antigen complex assessed as increase in renal excretion at 5.1 to 7.4 MBq, iv measured after 15 to 60 mins by gamma counter analysis; type: ADME, organism-based; settings: in vivo, dose lower 5.1 MBq, time lower 15 min, dose upper 7.4 MBq, time upper 60 min; outline: as §2
[13] = Drug uptake in urinary bladder of female nude mouse harboring null mutation of CD1 antigen complex assessed as increase in renal excretion at 5.1 to 7.4 MBq, iv measured after 15 to 60 mins by gamma counter analysis; type: ADME, organism-based; settings: in vivo, dose lower 5.1 MBq, time lower 15 min, dose upper 7.4 MBq, time upper 60 min; outline: as §2
[14] = Drug uptake in large intestine of female nude mouse harboring null mutation of CD1 antigen complex assessed as increase in renal excretion at 5.1 to 7.4 MBq, iv measured at 60 mins by gamma counter analysis; type: ADME, organism-based; settings: in vivo, 1 h, dose 5.1-7.4 MBq; outline: as §2
[15] = Drug uptake in tumor of female nude mouse harboring null mutation of CD1 antigen complex xenografted with human U-87 MG cells at 5 to 7.4 MBq, iv measured at 60 mins by PET/CT analysis; type: ADME, organism-based, Neoplasm; settings: in vivo, 1 h, dose 5-7.4 MBq
Outline: (§3)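 U-87MG xenografts (5×10^6 cells, subcutaneous flank) were grown in female CD1 nude mice to about 200 mm3. Dynamic whole-body PET over 60 min p.i. was followed by CT. Images were reconstructed with OSEM 3D and expressed as %ID/mL to give time-activity curves. For blocking, the FAP inhibitor (5 mg/kg) was given via the tail vein 30 min before the tracer; n=4.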

[16] = Drug uptake in tumor of female nude mouse harboring null mutation of CD1 antigen complex xenografted with human U-87 MG cells at 5 to 7.4 MBq, iv pretreated with (S)-N-(2-(2-cyano-4,4-difluoropyrrolidin-1-yl)-2-oxoethyl)quinoline-4-carboxamide for 30 mins followed by radioligand addition and measured measured after 60 mins by PET/CT analysis; type: ADME, organism-based, Neoplasm; settings: in vivo, 1 h, dose 5-7.4 MBq; outline: as §3
[17] = Drug uptake in skull of female nude mouse harboring null mutation of CD1 antigen complex xenografted with human U-87 MG cells at 5 to 7.4 MBq, iv measured after 60 mins by gamma counter analysis; type: ADME, organism-based; settings: in vivo, 1 h, dose 5-7.4 MBq
[18] = Drug uptake in tibia of female nude mouse harboring null mutation of CD1 antigen complex xenografted with human U-87 MG cells at 5 to 7.4 MBq, iv measured after 60 mins by gamma counter analysis; type: ADME, organism-based; settings: in vivo, 1 h, dose 5-7.4 MBq
[19] = Ratio of drug level in tumor to muscle of female nude mouse harboring null mutation of CD1 antigen complex xenografted with human U-87 MG cells at 5 to 7.4 MBq, iv measured at 60 mins postinjection by gamma counter analysis; type: ADME, organism-based; settings: in vivo, 1 h, dose 5-7.4 MBq
Outline: (§4)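 Subcutaneous U-87MG xenografts (5×10^6 cells in DPBS, hind flank) were grown in female CD1 nude mice to about 200 mm3. After tail-vein radiotracer injection and a 60 min dynamic PET scan, tissues were harvested at 60 min p.i. and γ-counted (%ID/g). Tumor-to-tissue ratios are means ± SD of individual ratios, n=4 per tracer.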

[20] = Ratio of drug level in tumor to blood of female nude mouse harboring null mutation of CD1 antigen complex xenografted with human U-87 MG cells at 5 to 7.4 MBq, iv measured at 60 mins postinjection by gamma counter analysis; type: ADME, organism-based; settings: tumour, 1 h, dose 5-7.4 MBq; outline: as §4
[21] = Ratio of drug level in tumor to small intestine of female nude mouse harboring null mutation of CD1 antigen complex xenografted with human U-87 MG cells at 5 to 7.4 MBq, iv measured at 60 mins postinjection by gamma counter analysis; type: ADME, organism-based; settings: in vivo, 1 h, dose 5-7.4 MBq; outline: as §4
[22] = Ratio of drug level in tumor to liver of female nude mouse harboring null mutation of CD1 antigen complex xenografted with human U-87 MG cells at 5 to 7.4 MBq, iv measured at 60 mins postinjection by gamma counter analysis; type: ADME, organism-based; settings: in vivo, 1 h, dose 5-7.4 MBq; outline: as §4
[23] = Drug uptake in tumor of female nude mouse harboring null mutation of CD1 antigen complex xenografted with FAP-negative human HT-29 cells at 5 to 7.4 MBq, iv measured after 60 mins by autoradiography; type: ADME, organism-based, Neoplasm; settings: in vivo, 1 h, dose 5-7.4 MBq
Outline: (§5)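 Right after imaging and γ-counting, tumors from HT29 or U-87MG xenografts were snap-frozen and embedded in OCT. Sections of 100 µm were exposed overnight to phosphor screens. Non-blocked tumors were compared with tumors from mice pre-injected with the FAP inhibitor.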

[24] = Drug uptake in tumor of female nude mouse harboring null mutation of CD1 antigen complex xenografted with human U-87 MG cells at 5 to 7.4 MBq, iv measured after 60 mins by autoradiography; type: ADME, organism-based, Neoplasm; settings: in vivo, 1 h, dose 5-7.4 MBq; outline: as §5
[25] = Drug uptake in tumor of female nude mouse harboring null mutation of CD1 antigen complex xenografted with human U-87 MG cells with increased FAP positive tumor area at 5 to 7.4 MBq, iv measured after 60 mins by immunohistochemistry analysis; type: ADME, organism-based, Neoplasm; settings: in vivo, 1 h, dose 5-7.4 MBq
[26] = Drug uptake in tumor of female nude mouse harboring null mutation of CD1 antigen complex xenografted with human HT-29 cells with decreased FAP positive tumor area at 5 to 7.4 MBq, iv measured after 60 mins by immunohistochemistry analysis; type: ADME, organism-based, Neoplasm; settings: in vivo, 1 h, dose 5-7.4 MBq
[27] = Drug uptake in bone structures of female nude mouse harboring null mutation of CD1 antigen complex xenografted with human U-87 MG cells at 5 to 7.4 MBq, iv measured after 60 mins by gamma counter analysis; type: ADME, organism-based, Bone element; settings: in vivo, 1 h, dose 5-7.4 MBq

IC50 [1]: 0.8 nM
IC50 [2]: 1700 nM
SMILES: CN(CC(=O)O)C1(CCCCNCCNc2c(NCCCCOc3ccc4nccc(C(=O)NCC(=O)N5CC(F)(F)C[C@H]5C#N)c4c3)c(=O)c2=O)CN(CC(=O)O)CCN(CC(=O)O)C1

logD at 2 min [3]: -1.77
remaining at 1 h, 185 kBq [4]: > 70%
remaining at 1 h, 185 kBq [5]: > 70%
Stability [6]: Stable
Stability [7]: Stable
remaining at 1 h [8]: 56.5%
Drug uptake [9]: 0.24 % ID/g
Drug uptake [10]: Active
Drug uptake [11]: Active
Drug uptake [12]: Active
Drug uptake [13]: Active
Drug uptake [14]: 0.38 % ID/g
Drug uptake [15]: 10.16 %ID/ml
Drug uptake [16]: Not Active
Drug uptake [17]: Active
Drug uptake [18]: 4.33 % ID/g
Ratio [19]: 6.54
Ratio [20]: 6.35
Ratio [21]: 2.43
Ratio [22]: 4.77
Drug uptake [23]: Active
Drug uptake [24]: Active
Drug uptake [25]: Active
Drug uptake [26]: Not Active
Drug uptake [27]: Active
SMILES: [2H]C([2H])([18F])[N+](C)(C)CCCOc1ccc2nccc(C(=O)NCC(=O)N3CC(F)(F)C[C@H]3C#N)c2c1
